≈ marks a conversion by molar mass, not a printed value.
Legend:
[1] = Minimum cytotoxic concentration which causes microscopically detectable alteration of normal cell morphology after 2 days of incubation.; type: functional; conditions: 48 h
Summary of the method: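 Uninfected E6SM cells exposed to compound for 2 days. Minimum concentration giving a microscopically detectable change in normal cell morphology recorded.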

E6SM [2] = assay: 50% Minimum inhibitory concentration which is required to reduce cytopathogenicity induced by TK-(B2006) strain of HSV-1 virus on human E6SM cells.; type: functional
Summary of the method: (§1)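 Confluent cell monolayers infected with 100 CCID50 virus and left 1 h for adsorption. Residual virus then removed and compound added at serial dilutions (400, 200, 100 ... µg/mL). Value is the concentration giving 50% reduction of CPE.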

CCRF-CEM [3] = assay: 50% effective concentration of compound which is required to protect human CEM cells against HIV-2 induced giant cell formation.; type: functional, cell-based
Summary of the method: (§2)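 CEM cells at 250000–300000 cells/mL infected with HIV-1 (IIIB) or HIV-2 (ROD) at 100 CCID50/mL. Infected cells mixed with serial compound dilutions and incubated 4 days at 37 °C. Syncytium (giant cell) formation then scored. Values averaged over two independent experiments.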

MT4 [4] = assay: 50% effective concentration of compound which is required to protect human MT-4 cells against cytopathogenicity of HIV-2.; type: functional, cell-based
E6SM [5] = assay: 50% Minimum inhibitory concentration which is required to reduce cytopathogenicity induced by (F) strain of HSV-1 virus on human E6SM cells.; type: functional; summary of the method: as §1
E6SM [6] = assay: 50% Minimum inhibitory concentration which is required to reduce cytopathogenicity induced by (KOS) strain of HSV-1 virus on human E6SM cells.; type: functional; summary of the method: as §1
MOLT-4 = assay: EC50 is the cytotoxic concentration of compound required to reduce Molt4/C8 (human T-lymphocyte) cell viability by 50%.; type: functional, cell-based
Summary of the method: (§3)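 Human CEM or Molt-4 cells seeded at 7.5 × 10^5 cells/mL with varying compound concentrations. Incubated 3 days at 37 °C in humidified CO2. Viable cells counted with a Coulter counter. Value is the concentration reducing viable cell number by 50%.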

MT4 [7] = assay: Cytotoxic concentration which is required to reduce human MT-4 cell viability by 50%.; type: functional
[8] = Selectivity index of HIV-1 and HIV-2 with respect to CEM cells; type: functional, CCRF-CEM
Summary of the method: (§4)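 Selectivity index calculated as average CC50 divided by average EC50. Each average comes from two independent experiments, using HIV-1 (IIIB) and HIV-2 (ROD) in CEM or MT-4 cells.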

E6SM [9] = assay: 50% Minimum inhibitory concentration which is required to reduce cytopathogenicity induced by (196) strain of HSV-2 virus on human E6SM cells.; type: functional; summary of the method: as §1
MT4 [10] = assay: 50% effective concentration of compound which is required to protect human MT-4 cells against cytopathogenicity of HIV-1.; type: functional, cell-based
CCRF-CEM [11] = assay: Cytotoxic concentration which is required to reduce human CEM cell viability by 50%.; type: functional; summary of the method: as §3
E6SM [12] = assay: 50% Minimum inhibitory concentration which is required to reduce cytopathogenicity induced by (G) strain of HSV-2 virus on human E6SM cells.; type: functional; summary of the method: as §1
E6SM [13] = assay: 50% Minimum inhibitory concentration which is required to reduce cytopathogenicity induced by (Mc Intyre) strain of HSV-1 virus on human E6SM cells.; type: functional; summary of the method: as §1
FM3A [14] = assay: EC50 is the cytotoxic concentration of compound required to reduce FM3A/TK- (Thymidine kinase deficient murine mammary carcinoma cells) cell viability by 50%.; type: functional, cell-based; conditions: Mus musculus
Summary of the method: (§5)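 Murine L1210 or FM3A-derived cells seeded at 5 × 10^5 cells/mL with varying compound concentrations. Incubated 2 days at 37 °C in humidified CO2. Viable cells counted with a Coulter counter. Value is the concentration reducing viable cell number by 50%.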

FM3A [15] = assay: EC50 is the cytotoxic concentration of compound required to reduce FM3A/TK- HSV-1TK+ cell viability by 50%.; type: functional, cell-based; conditions: Mus musculus; summary of the method: as §5
CCRF-CEM [16] = assay: 50% effective concentration of compound which is required to protect human CEM cells against HIV-1 induced giant cell formation.; type: functional, cell-based; summary of the method: as §2
L1210 = assay: EC50 is the cytotoxic concentration of compound required to reduce L1210 (murine leukemia cells) cell viability by 50%.; type: functional, cell-based; conditions: Mus musculus; summary of the method: as §5
CEM-TK(-) [17] = assay: Cytotoxic concentration which is required to reduce CEM/TK- cell viability by 50%.; type: functional; conditions: Homo sapiens
CEM-TK(-) [18] = assay: 50% effective concentration of compound which is required to protect Thymidine kinase deficient human CEM (CEM/TK-) cells against HIV-2.; type: functional, cell-based
FM3A [19] = assay: EC50 is the cytotoxic concentration of compound required to reduce FM3A (murine mammary carcinoma cells) cell viability by 50%.; type: functional, cell-based; conditions: Mus musculus; summary of the method: as §5
[20] = Selectivity index of HIV-1 and HIV-2 with respect to MT-4 cells; type: functional, MT4; summary of the method: as §4
E6SM [21] = assay: 50% Minimum inhibitory concentration which is required to reduce cytopathogenicity induced by (Lyons) strain of HSV-2 virus on human E6SM cells.; type: functional; summary of the method: as §1
HEL [22] = assay: 50% Minimum inhibitory concentration which is required to reduce cytopathogenicity induced by (KOS) strain of HSV-1 virus on human embryonic HEL cells.; type: functional; summary of the method: as §1
HEL [23] = assay: 50% Minimum inhibitory concentration which is required to reduce cytopathogenicity induced by (Mc Intyre) strain of HSV-1 virus on human embryonic HEL cells.; type: functional; summary of the method: as §1
HEL [24] = assay: 50% Minimum inhibitory concentration which is required to reduce cytopathogenicity induced by (G) strain of HSV-2 virus on human embryonic HEL cells.; type: functional; summary of the method: as §1
HEL [25] = assay: 50% Minimum inhibitory concentration which is required to reduce cytopathogenicity induced by TK-(B2006) strain of HSV-1 virus on human embryonic HEL cells.; type: functional; summary of the method: as §1
HEL [26] = assay: 50% Minimum inhibitory concentration which is required to reduce cytopathogenicity induced by (Lyons) strain of HSV-2 virus on human embryonic HEL cells.; type: functional; summary of the method: as §1

Compound	MCC [1]	MIC (E6SM [2])	EC50 (CCRF-CEM [3])	EC50 (MT4 [4])	MIC (E6SM [5])	MIC (E6SM [6])	EC50 (MOLT-4)	CC50 (MT4 [7])	Selectivity index [8]	MIC (E6SM [9])	EC50 (MT4 [10])	CC50 (CCRF-CEM [11])	MIC (E6SM [12])	MIC (E6SM [13])	EC50 (FM3A [14])	EC50 (FM3A [15])	EC50 (CCRF-CEM [16])	EC50 (L1210)	CC50 (CEM-TK(-) [17])	MIC (E6SM [21])	also measured
Cc1cn(C2C/C(=[N+](/[O-])O)C(CO)O2)c(=O)[nH]c1=O (configuration not stated)	> 200 µg/mL	> 200 µg/mL	10 µg/mL (≈ 36.9 µM)	1.2 µg/mL (≈ 4.42 µM)	9 µg/mL (≈ 33.2 µM)	35 µg/mL (≈ 129 µM)	17 µg/mL (≈ 62.7 µM)	91 µg/mL (≈ 336 µM)	25	> 200 µg/mL	0.86 µg/mL (≈ 3.17 µM)	247 µg/mL (≈ 911 µM)	> 200 µg/mL	35 µg/mL (≈ 129 µM)	> 200 µg/mL	> 200 µg/mL	13 µg/mL (≈ 47.9 µM)	25 µg/mL (≈ 92.2 µM)	> 200 µg/mL	> 200 µg/mL	EC50 (CEM-TK(-) [18]): > 100 µg/mL; EC50 (FM3A [19]): > 200 µg/mL; Selectivity index [20]: 102
Nc1nc2c(ncn2COC(CO)CO)c(=O)[nH]1 [GANCICLOVIR]	> 100 µg/mL	5 µg/mL (≈ 19.6 µM)	–	–	0.002 µg/mL (≈ 0.00784 µM)	0.001 µg/mL (≈ 0.00392 µM)	–	–	–	0.006 µg/mL (≈ 0.0235 µM)	–	–	0.002 µg/mL (≈ 0.00784 µM)	0.003 µg/mL (≈ 0.0118 µM)	–	–	–	–	–	0.002 µg/mL (≈ 0.00784 µM)	–
NC(=O)c1ncn([C@@H]2O[C@H](CO)[C@@H](O)[C@H]2O)n1 [RIBAVIRIN]	> 400 µg/mL	150 µg/mL (≈ 614 µM)	–	–	80 µg/mL (≈ 328 µM)	60 µg/mL (≈ 246 µM)	–	–	–	150 µg/mL (≈ 614 µM)	–	–	50 µg/mL (≈ 205 µM)	90 µg/mL (≈ 369 µM)	–	–	–	–	–	100 µg/mL (≈ 409 µM)	–
CO/N=C1/C[C@H](n2cc(C)c(=O)[nH]c2=O)O[C@@H]1CO.CO/N=C1\C[C@H](n2cc(C)c(=O)[nH]c2=O)O[C@@H]1CO	> 200 µg/mL	> 200 µg/mL	27 µg/mL	4.6 µg/mL	> 200 µg/mL	> 200 µg/mL	> 200 µg/mL	182 µg/mL	8	> 200 µg/mL	3.3 µg/mL	> 200 µg/mL	> 200 µg/mL	> 200 µg/mL	> 200 µg/mL	> 200 µg/mL	26 µg/mL	112 µg/mL	> 200 µg/mL	> 200 µg/mL	MIC (HEL [22]): 50 µg/mL; MIC (HEL [23]): > 50 µg/mL; MIC (HEL [24]): > 50 µg/mL; MIC (HEL [25]): > 50 µg/mL; MIC (HEL [26]): 35 µg/mL; EC50 (CEM-TK(-) [18]): > 100 µg/mL; EC50 (FM3A [19]): > 200 µg/mL; Selectivity index [20]: 64

Source: ChEMBL document CHEMBL1130413, “Novel 3'-C/N-substituted 2',3'-beta-D-dideoxynucleosides as potential chemotherapeutic agents. 1. Thymidine derivatives: synthesis, structure, and broad spectrum antiviral properties” (J Med Chem, 1997)
